# From ChEMBL document CHEMBL1139875, “Discovery of 4-aminobutyric acid derivatives possessing anticonvulsant and antinociceptive activities: a hybrid pharmacophore approach” (2007)
# Activity calls are given as the source filed them. The rule behind the calls is not given here.
# Legend:
# Rattus norvegicus [1] = assay: Effect on spontaneous pain in Sprague-Dawley rat SNL model assessed as duration of paw withdrawal at 100 mg/kg, ip after 2 hrs; type: functional; details: route intraperitoneal
# Summary of the method: (§1)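 Rats underwent left L5 spinal nerve ligation (Kim and Chung) under i.p. pentobarbital (65 mg/kg). Spontaneous pain is recorded for 5 min after 10 min acclimatization, as cumulative duration the ipsilateral paw is lifted, excluding locomotor lifts. Dosing is 100 mg/kg i.p. in 30% v/v PEG 400/water, with testing at 0.5–2.5 h. Four rats, mean ± SEM versus predrug, one-way ANOVA with Bonferroni.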
# Rattus norvegicus [2] = assay: Anti-dynamic allodynia effect in Sprague-Dawley rat SNL model assessed as latency to paw withdrawal 100 mg/kg, ip after 2.5 hrs; type: functional; details: route intraperitoneal
# Summary of the method: (§2)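 Left L5 spinal nerve ligation rats, tested preoperatively and 9 days postoperatively, then given 100 mg/kg i.p. (vehicle 30% v/v PEG 400 in water). After 10 min acclimatization, plantar surface of affected paw stroked mildly with a cotton-bud; paw lift response recorded. n = 4; retested 0.5-2.5 h post-dose.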
# Rattus norvegicus [3] = assay: Anti-cold allodynia effect in Sprague-Dawley rat CCI model assessed as duration of paw withdrawal at 100 mg/kg, ip after 0.5 hr; type: functional; details: route intraperitoneal
# Summary of the method: (§3)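 CCI by sciatic nerve ligation under pentobarbital (65 mg/kg i.p.). Rats tested at baseline and 9 days post-surgery; those with allodynia dosed i.p. 100 mg/kg, vehicle 30% v/v PEG 400 in water. Acetone (100-200 µL) misted on midplantar affected paw; withdrawal duration recorded, three samples averaged, at least 3 min apart; n = 4.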
# Rattus norvegicus [4] = assay: Anti-cold allodynia effect in Sprague-Dawley rat SNL model assessed as duration of paw withdrawal 100 mg/kg, ip after 2.5 hrs; type: functional; details: route intraperitoneal
# Summary of the method: (§4)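 Left L5 spinal nerve ligation under pentobarbital (65 mg/kg i.p.). Allodynic rats dosed i.p. 100 mg/kg, vehicle 30% v/v PEG 400 in water. Acetone (100-200 µL) misted onto midplantar affected paw after 10 min acclimatization; paw withdrawal duration, mean of three samples at least 3 min apart; n = 4 rats.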
# Rattus norvegicus [5] = assay: Anti-cold allodynia effect in Sprague-Dawley rat SNL model assessed as duration of paw withdrawal 100 mg/kg, ip after 1.5 hrs; type: functional; details: route intraperitoneal; summary of the method: as §4
# Rattus norvegicus [6] = assay: Antihyperalgesic effects in Sprague-Dawley rat SNL model assessed as duration of paw withdrawal at 100 mg/kg, ip after 2 hrs, ip; type: functional; details: route intraperitoneal
# Summary of the method: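 L5 SNL rats (n = 4), dosed 100 mg/kg i.p. (vehicle 30% v/v PEG 400 in water). Pin-prick to midplantar ipsilateral left hindpaw; withdrawal duration, mean of three responses; ≥2 s defined abnormal. Mean ± SEM; one-way ANOVA with Bonferroni versus predrug.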
# Rattus norvegicus [7] = assay: Effect on spontaneous pain in Sprague-Dawley rat SNL model assessed as duration of paw withdrawal at 100 mg/kg, ip after 1.5 hrs; type: functional; details: route intraperitoneal; summary of the method: as §1
# Rattus norvegicus [8] = assay: Anti-dynamic allodynia effect in Sprague-Dawley rat SNL model assessed as latency to paw withdrawal 100 mg/kg, ip after 1.5 hrs; type: functional; details: route intraperitoneal; summary of the method: as §2
# Rattus norvegicus [9] = assay: Anti-cold allodynia effect in Sprague-Dawley rat CCI model assessed as duration of paw withdrawal 100 mg/kg, ip after 2.5 hr; type: functional; details: route intraperitoneal; summary of the method: as §3
# Rattus norvegicus [10] = assay: Effect on spontaneous pain in Sprague-Dawley rat SNL model assessed as duration of paw withdrawal at 100 mg/kg, ip after 2.5 hrs; type: functional; details: route intraperitoneal; summary of the method: as §1
# Rattus norvegicus [11] = assay: Anti-cold allodynia effect in Sprague-Dawley rat SNL model assessed as duration of paw withdrawal 100 mg/kg, ip after 1 hrs; type: functional; details: route intraperitoneal; summary of the method: as §4
# Rattus norvegicus [12] = assay: Anti-dynamic allodynia effect in Sprague-Dawley rat SNL model assessed as latency to paw withdrawal 100 mg/kg, ip after 1 hr; type: functional; details: route intraperitoneal; summary of the method: as §2
# Rattus norvegicus [13] = assay: Effect on spontaneous pain in Sprague-Dawley rat SNL model assessed as duration of paw withdrawal at 100 mg/kg, ip after 0.5 hr; type: functional; details: route intraperitoneal; summary of the method: as §1
# Rattus norvegicus [14] = assay: Anti-cold allodynia effect in Sprague-Dawley rat CCI model assessed as duration of paw withdrawal 100 mg/kg, ip after 1.5 hr; type: functional; details: route intraperitoneal; summary of the method: as §3
# Mus musculus [15] = assay: Neurotoxicity in Swiss Albino mouse at 100 mg/kg, ip after 0.5 hr by rotarod test; type: functional, organism-based; set-up: dose 100 mg/kg
# Summary of the method: (§5)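 Swiss mice (20-25 g) are trained on an accelerating rotorod (10 rpm, 3.2 cm rod), then injected i.p. at 30, 100 or 300 mg/kg, with three per group. Neurotoxicity means failure to keep equilibrium for at least 1 min in each of three trials, checked at 0.5 and 4 h. The value reported is the minimum dose affecting half or more of the mice.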
# Mus musculus [16] = assay: Anticonvulsant activity in Swiss Albino mouse at 300 mg/kg, ip after 0.5 hr by scPIC test; type: functional, organism-based; set-up: dose 300 mg/kg
# Summary of the method: (§6)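 Mice (Swiss, 20-25 g) given i.p. doses of 30, 100 and 300 mg/kg under ADD program protocols, three per group, examined at 0.5 and 4 h in MES, scPTZ, scSTY or scPIC seizure tests. Value is the minimum dose protecting half or more of the mice.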
# Mus musculus [17] = assay: Anticonvulsant activity in Swiss Albino mouse at 300 mg/kg, ip after 0.5 hr by MES test; type: functional, organism-based; set-up: dose 300 mg/kg; summary of the method: as §6
# Mus musculus [18] = assay: Anticonvulsant activity in Swiss Albino mouse at 300 mg/kg, ip after 4 hrs by scPIC test; type: functional, organism-based; set-up: dose 300 mg/kg; summary of the method: as §6
# Mus musculus [19] = assay: Anticonvulsant activity in Swiss Albino mouse at 300 mg/kg, ip after 0.5 hr by scPTZ test; type: functional, organism-based; set-up: dose 300 mg/kg; summary of the method: as §6
# Mus musculus [20] = assay: Anticonvulsant activity in Swiss Albino mouse at 300 mg/kg, ip after 4 hrs by scSTY test; type: functional, organism-based; set-up: dose 300 mg/kg; summary of the method: as §6
# Mus musculus [21] = assay: Analgesic activity in Swiss Albino mouse assessed as number of acetic acid-induced writhing per 30 min after 100 mg/kg, ip; type: functional; details: route intraperitoneal
# Summary of the method: (§7)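 Mice in groups of six dosed i.p. at 100 mg/kg, controls receiving 30% v/v PEG 400 in water. Writhing induced by i.p. 0.1 mL of 3% v/v acetic acid 1 h after drug. Writhes (abdominal stretch with at least one hind limb extended) counted over 30 min; % inhibition calculated. Mean ± SEM, Student's t test.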
# Mus musculus [22] = assay: Analgesic activity in Swiss Albino mouse assessed as inhibition of acetic acid-induced writhing responses at 100 mg/kg, ip; type: functional; details: route intraperitoneal; summary of the method: as §7
# Mus musculus [23] = assay: Anticonvulsant activity in Swiss Albino mouse at 300 mg/kg, ip after 0.5 hr by scSTY test; type: functional, organism-based; set-up: dose 300 mg/kg; summary of the method: as §6
# Mus musculus [24] = assay: Neurotoxicity in Swiss Albino mouse at 300 mg/kg, ip after 4 hrs by rotarod test; type: functional, organism-based; set-up: dose 300 mg/kg; summary of the method: as §5
# Mus musculus [25] = assay: Anticonvulsant activity in Swiss Albino mouse at 30 mg/kg, ip after 4 hrs by scPIC test; type: functional, organism-based; set-up: dose 30 mg/kg; summary of the method: as §6
# Mus musculus [26] = assay: Neurotoxicity in Swiss Albino mouse at 300 mg/kg, ip after 0.5 hr by rotarod test; type: functional, organism-based; set-up: dose 300 mg/kg; summary of the method: as §5
# Mus musculus [27] = assay: Anticonvulsant activity in Swiss Albino mouse at 30 mg/kg, ip after 4 hrs by scSTY test; type: functional, organism-based; set-up: dose 30 mg/kg; summary of the method: as §6
# Mus musculus [28] = assay: Anticonvulsant activity in Swiss Albino mouse at 30 mg/kg, ip after 0.5 hr by scPIC test; type: functional, organism-based; set-up: dose 30 mg/kg; summary of the method: as §6
# Mus musculus [29] = assay: Anticonvulsant activity in Swiss Albino mouse at 30 mg/kg, ip after 0.5 hr by scSTY test; type: functional, organism-based; set-up: dose 30 mg/kg; summary of the method: as §6
# Mus musculus [30] = assay: Anticonvulsant activity in Swiss Albino mouse at 100 mg/kg, ip after 4 hrs by scPIC test; type: functional, organism-based; set-up: dose 100 mg/kg; summary of the method: as §6
Structure (SMILES),Activity (Rattus norvegicus [1]) [s],Activity (Rattus norvegicus [2]) [s],Activity (Rattus norvegicus [3]) [s],Activity (Rattus norvegicus [4]) [s],Activity (Rattus norvegicus [5]) [s],Activity (Rattus norvegicus [6]) [s],Activity (Rattus norvegicus [7]) [s],Activity (Rattus norvegicus [8]) [s],Activity (Rattus norvegicus [9]) [s],Activity (Rattus norvegicus [10]) [s],Activity (Rattus norvegicus [11]) [s],Activity (Rattus norvegicus [12]) [s],Activity (Rattus norvegicus [13]) [s],Activity (Rattus norvegicus [14]) [s],Activity (Mus musculus [17]),Activity (Mus musculus [19]),Activity (Mus musculus [20]),Activity (Mus musculus [21]),inhibition in vivo at 100 mg/kg (Mus musculus [22]) [%],Activity (Mus musculus [24]),further results
NCC1(CC(=O)O)CCCCC1 [GABAPENTIN],9.1,6.53,26.8,6.9,7.8,9.9,10.2,6,7.2,10.1,9,4.6,29.7,9.3,,,,,,,
O=C(O)CCCNC(=O)N/N=C1\C(=O)Nc2ccccc21,0.7,,,41.2,22.6,19.7,0.9,,,9.8,16.3,,1.2,,Active,Active,inactive,47.3,74,Active,Activity (Mus musculus [15]): Active; Activity (Mus musculus [16]): Active; Activity (Mus musculus [18]): Active; Activity (Mus musculus [23]): inactive
Nc1nnc(-c2cccc(Cl)c2Cl)c(N)n1 [LAMOTRIGINE],22.9,0.64,53.7,18.4,21.8,6.4,2.6,1.9,23.7,24.4,9.2,1.6,15.6,32.4,,,,,,,
NC(=O)N1c2ccccc2C=Cc2ccccc21 [CARBAMAZEPINE],85.4,1.65,12.8,20.6,7.9,5.5,22.3,2.9,21.8,94.9,11.8,13.4,14.6,28.9,,,,,,,
O=C(O)CCCNC(=O)N/N=C/c1ccccc1O,,11.32,31.3,28.5,26,,,11.5,12.2,,27.3,14.3,,11.2,inactive,inactive,,19,89,Active,Activity (Mus musculus [25]): Active; Activity (Mus musculus [26]): inactive; Activity (Mus musculus [27]): Active; Activity (Mus musculus [28]): Active; Activity (Mus musculus [29]): Active
CN(C)c1ccc(/C=N/NC(=O)NCCCC(=O)O)cc1,29.2,1.82,28.1,,,4.4,16.4,7.3,18.1,43,,8.8,12.4,14.4,inactive,inactive,inactive,13,93,inactive,Activity (Mus musculus [26]): inactive; Activity (Mus musculus [28]): Active; Activity (Mus musculus [30]): Active; Activity (Mus musculus [23]): inactive
